Screening data from PubChem.
Compounds with a hit are over-represented: about 1.6% of the library has one in this group of screens.
TDP2 absorb: TDP2 (human) inhibition, absorbance primary screen. O95551. recombinant TDP2, T5PNP hydrolysis, p-nitrophenol absorbance 415 nm. inhibition, % at 12.8 µM. 0.34% of 370,000 active. AID 720702;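 active = inhibition above the mean of all tested compounds plus 3 SD, set per campaign, cut at about 25% in these data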
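System: recombinant human TDP2 / Amount: 120 nM TDP2 per well / Also added: 5 mM T5PNP chromogenic substrate / Doses: 12.8 µM single point, 1% DMSO / Incubation: 2 h at 37 °C / Detection: p-Nitrophenol epi absorbance / Evaluation: % inhibition relative to enzyme-containing and enzyme-free wells / Repeats: singlicate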
UHRF1 binding: UHRF1 methyl-DNA binding inhibition | Q96T88 | UHRF1 binding to methylated oligo, TR-FRET | inhibition, % at 4.4 µM | 0.75% of 370,000 active | AID 687016; in the data active = inhibition above about 21%;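 note: UHRF1 SRA domain binding a hemimethylated CpG hairpin DNA probe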
Target sequence (Q96T88 whole entry, looked up, the tested form may be a part): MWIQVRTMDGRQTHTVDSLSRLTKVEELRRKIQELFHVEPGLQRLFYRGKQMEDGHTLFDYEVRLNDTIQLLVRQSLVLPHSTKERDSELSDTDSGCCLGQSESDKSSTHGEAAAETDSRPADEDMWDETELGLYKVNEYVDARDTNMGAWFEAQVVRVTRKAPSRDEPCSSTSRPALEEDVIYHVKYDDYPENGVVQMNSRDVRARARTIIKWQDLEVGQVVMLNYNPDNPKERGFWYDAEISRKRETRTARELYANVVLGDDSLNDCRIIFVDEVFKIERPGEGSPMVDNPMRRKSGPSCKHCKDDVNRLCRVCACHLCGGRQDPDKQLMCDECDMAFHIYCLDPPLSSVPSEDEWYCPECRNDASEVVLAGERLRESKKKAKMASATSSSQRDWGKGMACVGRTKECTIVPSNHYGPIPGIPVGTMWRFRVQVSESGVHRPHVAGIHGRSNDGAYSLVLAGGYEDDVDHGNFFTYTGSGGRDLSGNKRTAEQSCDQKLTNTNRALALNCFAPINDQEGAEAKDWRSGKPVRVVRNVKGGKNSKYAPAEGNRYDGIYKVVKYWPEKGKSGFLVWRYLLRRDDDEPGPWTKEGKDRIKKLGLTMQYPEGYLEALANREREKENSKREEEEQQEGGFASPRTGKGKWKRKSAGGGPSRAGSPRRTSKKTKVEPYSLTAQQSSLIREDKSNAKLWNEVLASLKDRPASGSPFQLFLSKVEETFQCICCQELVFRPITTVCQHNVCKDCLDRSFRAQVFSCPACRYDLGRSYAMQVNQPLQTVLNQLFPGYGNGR
LEDGF integ inh: blocks HIV-1 LEDGF/p75-dependent DNA integration; AID 743269; 0.64% of 370,000 active; inhibition, % at 3.7 µM; TR-FRET IN-LEDGF/p75 DNA integration, Eu/Cy5;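 active = inhibition above the screen-wide mean plus 3 SD, cut at about 13% in these data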;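 note: signal is the Cy5 over europium emission ratio at 671 and 618 nm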
MBD2 DNA inh: MBD2-methylated oligo binding inhibition; TR-FRET, MBD2 binding to methylated oligonucleotide; inhibition, % at 4.4 µM; 0.31% of 370,000 active; in the data active = inhibition above about 13%
UHRF1 ctr MBD2: UHRF1 methyl-oligo binding inhibition as MBD2 counter-screen; shares compounds with MBD2 DNA inh; UHRF1 binding to methylated oligonucleotide, TR-FRET; inhibition, % at 4.4 µM; 25% of 1,000 active; AID 720530; in the data active = inhibition above about 21%;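 note: UHRF1 SRA domain binding a labeled hemimethylated CpG hairpin DNA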
MBD2 DBD conf: MBD2-DBD methyl-DNA binding inhibition, TR-FRET confirmation; AID 720531; shares compounds with MBD2 DNA inh; inhibition, % at 4.4 µM; 26% of 1,000 active; TR-FRET MBD2-DBD binding to methylated oligonucleotide
TDP2 confirm: human TDP2 inhibition, confirmation. shares compounds with TDP2 absorb. recombinant human TDP2, absorbance read-out. inhibition, % at 12.8 µM. 22% of 1,100 active. AID 743263; in the data active = inhibition above about 25%
IN multimer up: counter-screen for LEDGF/p75 integration inhibitors: HIV-1 integrase multimerization activators; shares compounds with LEDGF integ inh; TR-FRET HIV-1 integrase multimerization, biochemical; activation, % at 7.7 µM; 17% of 2,000 active; in the data active = activation above about 8.9%
TRFRET interf: optically interferes with TR-FRET readout in LEDGF counter-screen; inhibition, % at 7.7 µM; TR-FRET optical interference counterscreen, HIV-1 IN multimerization; AID 1053135; 2,000 tested, under 10 active; shares compounds with LEDGF integ inh;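 active = inhibition above the mean over all tested compounds plus 3 SD, which no compound reached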
LEDGF integ conf: confirmation of HIV-1 LEDGF/p75-dependent integration inhibitors; 36% of 2,000 active; inhibition, % at 3.7 µM; AID 1053136; shares compounds with LEDGF integ inh; TR-FRET LEDGF/p75-dependent HIV-1 integration, biochemical
Each line names hits and unclear results; the compound was inactive in the other large screens (follow-up assays come after a bar, where shown). Cut-off read from the data, not from the text of the source, unless noted: active = inhibition above about 14%; inactive = the rest.

O=Cc1cccc(OC(=O)/C=C/c2ccco2)c1	UHRF1 binding 48, LEDGF integ inh 16, MBD2 DNA inh 17 | UHRF1 ctr MBD2 48 | MBD2 DBD conf 25 | IN multimer up 11 | TRFRET interf inactive | LEDGF integ conf 36
COC(=O)[C@]12C[C@H](CC(=O)N3CCCC3)C(=O)N(Cc3cccc4ccccc34)C1=C[C@H](C1CCCC1)O[C@@H]2C	none
COc1cc2cncc(Cc3ccccc3)c2cc1O	none
O=C(NCCO)c1ccc(Cl)c(Cl)c1	none
c1coc(-c2nnc3sc(Cc4cccs4)nn23)c1	UHRF1 binding 71, LEDGF integ inh 38, MBD2 DNA inh 19 | UHRF1 ctr MBD2 inactive | MBD2 DBD conf inactive | IN multimer up inactive | TRFRET interf inactive | LEDGF integ conf 18
CN(C)C(=O)c1cccc(-c2cnc3c(NC=O)cc(-c4ccccc4Cl)cn23)c1	none
O=C(CCl)NC1CCCCN(Cc2ccc(OC(F)(F)F)cc2)C1=O (configuration not stated)	none
COC(=O)[C@]12C[C@H](CC(=O)NCc3cccc(C(F)(F)F)c3)C(=O)N(Cc3cccc4ccccc34)C1=C[C@H](COCc1ccccc1)O[C@@H]2C	none
NC(=O)c1sc2nc3c(c(-c4ccco4)c2c1N)CCC3	TDP2 absorb 26, UHRF1 binding 47, LEDGF integ inh 43, MBD2 DNA inh 15 | UHRF1 ctr MBD2 inactive | MBD2 DBD conf inactive | TDP2 confirm inactive | IN multimer up inactive | TRFRET interf inactive | LEDGF integ conf inactive
Nc1ncnc2oc(-c3ccco3)c(-c3ccco3)c12	TDP2 absorb 27, UHRF1 binding 92, LEDGF integ inh 86, MBD2 DNA inh 81 | UHRF1 ctr MBD2 53 | MBD2 DBD conf 39 | TDP2 confirm inactive
CC1=NN(c2ccc(F)cc2)C(=O)C1C(c1cccc(O)c1)c1c(C)[nH]n(-c2ccc(F)cc2)c1=O (configuration not stated)	TDP2 absorb 89, LEDGF integ inh 39, MBD2 DNA inh 19 | UHRF1 ctr MBD2 inactive | MBD2 DBD conf inactive | TDP2 confirm 48
COc1ccc(Br)cc1/C=c1\sc2nc(-c3ccco3)nn2c1=O	UHRF1 binding 71, LEDGF integ inh 24, MBD2 DNA inh 23 | UHRF1 ctr MBD2 22 | MBD2 DBD conf inactive | IN multimer up inactive | TRFRET interf inactive | LEDGF integ conf 15
CCCCN(C)C(=O)c1ccc2c(c1)NC(=O)C(C)(C)O2	none
FC(F)(F)C1=Nc2cccc3cccc(c23)N1	UHRF1 binding 54, LEDGF integ inh 79, MBD2 DNA inh 34 | UHRF1 ctr MBD2 inactive | MBD2 DBD conf inactive | IN multimer up 57 | TRFRET interf inactive | LEDGF integ conf 57
COC(=O)[C@H]1C[C@@]2(n3ccc4ccccc43)c3ccccc3N(S(=O)(=O)c3ccccc3)[C@H]2N1C(=O)CNC1CCCCC1	none
CC1=NOC(=O)/C1=C/c1ccc(N(C)C)cc1	none
CCOC(=O)N1CCN(C(=O)C[C@H]2C[C@@]3(C(=O)OCC)CCCC4=C3N(CCC4)C2=O)CC1	none
Cc1ccccc1NC(=O)COC(=O)CCc1nc2ccccc2c(=O)[nH]1	none
CCN(CC)CCCNc1nc2ccccc2c2[nH]c3ccc(OC)cc3c12	UHRF1 binding 85, LEDGF integ inh 19, MBD2 DNA inh 91 | UHRF1 ctr MBD2 96 | MBD2 DBD conf 109 | IN multimer up inactive | TRFRET interf inactive | LEDGF integ conf 34
N#C/C(=C\c1ccc(O)c(O)c1)C(=O)c1ccc(O)c(O)c1	UHRF1 binding 64, LEDGF integ inh 91, MBD2 DNA inh 19 | UHRF1 ctr MBD2 67 | MBD2 DBD conf 29 | IN multimer up 20 | TRFRET interf inactive | LEDGF integ conf 90
COc1ccc(N2C(=O)c3[nH]nc(-c4ccccc4)c3C2c2ccc(Br)cc2)cc1 (configuration not stated)	none
Cn1c(Cc2cccs2)nnc1SCC(=O)Nc1ccc2cn[nH]c2c1	none
Cn1nc(-c2ccccn2)nc2c(=O)n(C)c(=O)nc1-2	TDP2 absorb 91, MBD2 DNA inh 14 | UHRF1 ctr MBD2 inactive | MBD2 DBD conf inactive | TDP2 confirm 85
O=C1c2cccc(NCCCNCCO)c2C(=O)c2cccc(NCCCNCCO)c21	UHRF1 binding 93, LEDGF integ inh 16, MBD2 DNA inh 105 | UHRF1 ctr MBD2 82 | MBD2 DBD conf 102 | IN multimer up 18 | TRFRET interf inactive | LEDGF integ conf 13
Cc1ccc(CN2CCCCC(NC(=O)Nc3cccc(F)c3)C2=O)cc1 (configuration not stated)	none
O=C1CCCC(O)=C1N=Nc1ccc(C(=O)O)cc1	UHRF1 binding 54, LEDGF integ inh 22, MBD2 DNA inh 15 | UHRF1 ctr MBD2 56 | MBD2 DBD conf 19 | IN multimer up 37 | TRFRET interf inactive | LEDGF integ conf 32
Cc1ccc(NC(=S)NNC(=O)CSc2nnc(-c3ccc(C)cc3)n2C2CCCCC2)cc1	none
O=C1NC(=S)NC1=Cc1ccco1	UHRF1 binding 61, LEDGF integ inh 56, MBD2 DNA inh 21 | UHRF1 ctr MBD2 inactive | MBD2 DBD conf inactive | IN multimer up inactive | TRFRET interf inactive | LEDGF integ conf 41
CS(=O)(=O)c1ccc(C(=O)NCCN2C(=O)S/C(=C\c3cccnc3)C2=O)cc1[N+](=O)[O-]	none
O=C1CCC(=O)c2ccc3c4c(ccc1c24)CC3	UHRF1 binding 66, LEDGF integ inh 44, MBD2 DNA inh 36 | UHRF1 ctr MBD2 inactive | MBD2 DBD conf inactive | IN multimer up inactive | TRFRET interf inactive | LEDGF integ conf inactive
Nc1cc(=O)[nH]c(SCC(=O)Nc2ccc([N+](=O)[O-])cc2)n1	none
CN(C)C(=O)c1cccc(-c2cnc3c(NC=O)cc(-c4ccccc4N(C)C)cn23)c1	TDP2 absorb 29, MBD2 DNA inh 36 | UHRF1 ctr MBD2 inactive | MBD2 DBD conf 30 | TDP2 confirm inactive
CC(C)(C)c1ccc(-c2nnc3n2N=C(c2ccc(Cl)cc2)CS3)cc1	none
COc1cc(Br)c(C(=O)c2nccc3cc(OC)c(OC)cc23)cc1OC	TDP2 absorb 91, UHRF1 binding 25, LEDGF integ inh 15, MBD2 DNA inh 14 | UHRF1 ctr MBD2 37 | MBD2 DBD conf 26 | TDP2 confirm 56 | IN multimer up inactive | TRFRET interf inactive | LEDGF integ conf 75
